What all share (format): functional
The subject of assay [1] is Acinetobacter pittii. Nature of the assay: Antibacterial activity against Acinetobacter genomosp. 3 isolate 14 by Etest method. Put shortly:
(§1)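 MICs for AG3 clinical isolates were read by Etest following the manufacturer's instructions. Isolates were stored at –80°C in 10% Brucella glycerol broth before testing.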

For assay [2], the system named is Acinetobacter pittii. Nature of the assay: Antibacterial activity against Acinetobacter genomosp. 3 isolate 20 by Etest method. Put shortly:
as §1

Assay [3] has as its system Acinetobacter pittii. Briefly: Antibacterial activity against Acinetobacter genomosp. 3 isolate 21 by Etest method. The procedure, abridged: as §1
In assay [4] the test system is Acinetobacter pittii. Nature of the assay: Antibacterial activity against Acinetobacter genomosp. 3 isolate 52 by Etest method. Put shortly:
as §1

Assay [5] deals with Acinetobacter pittii. Nature of the assay: Antibacterial activity against Acinetobacter genomosp. 3 isolate 56 by Etest method. The procedure, abridged:
as §1

Assay [6] deals with Acinetobacter pittii. Nature of the assay: Antibacterial activity against Acinetobacter genomosp. 3 isolate 60 by Etest method. Put shortly:
as §1

In assay [7] the test system is Acinetobacter pittii. Nature of the assay: Antibacterial activity against Acinetobacter genomosp. 3 isolate 65 by Etest method. Put shortly: as §1
Assay [8] has as its system Acinetobacter pittii. Nature of the assay: Antibacterial activity against Acinetobacter genomosp. 3 isolate 67 by Etest method. The procedure, abridged: as §1
Assay [9] has as its system Acinetobacter pittii. Briefly: Antibacterial activity against Acinetobacter genomosp. 3 isolate 69 by Etest method. Put shortly: as §1
Assay [10] has as its system Acinetobacter pittii. Briefly: Antibacterial activity against Acinetobacter genomosp. 3 isolate 90 by Etest method. Put shortly:
as §1

Assay [11] relates to Acinetobacter pittii. Briefly: Antibacterial activity against Acinetobacter genomosp. 3 isolate 103 by Etest method. Put shortly:
as §1

Assay [12] has as its system Acinetobacter pittii. Briefly: Antibacterial activity against Acinetobacter genomosp. 3 isolate 109 by Etest method. Put shortly: as §1
Assay [13] deals with Acinetobacter pittii. Nature of the assay: Antibacterial activity against Acinetobacter genomosp. 3 isolate 128 by Etest method. Put shortly: as §1
Assay [14] concerns Acinetobacter pittii. Briefly: Antibacterial activity against Acinetobacter genomosp. 3 isolate 195 by Etest method. The procedure, abridged:
as §1

For assay [15], the system named is Acinetobacter pittii. Briefly: Antibacterial activity against Acinetobacter genomosp. 3 isolate 243 by Etest method. Put shortly:
as §1

The test system of assay [16] is Escherichia coli. Nature of the assay: Antibacterial activity against Escherichia coli DH5alpha by Etest method. The procedure, abridged:
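E. coli DH5α host strain, grown at 37°C in LB medium. MICs of β-lactams determined by Etest following the manufacturer's instructions.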

The subject of assay [17] is Escherichia coli. Briefly: Antibacterial activity against Escherichia coli DH5alpha carrying ampC gene of Acinetobacter genomosp. 3 isolate 14 by Etest method. Put shortly:
(§2)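 E. coli DH5α expressing the AG3 isolate ampC gene, PCR-amplified (high-fidelity system, 28 cycles) and cloned into BamHI/HindIII sites of pBGS18 (kanamycin marker) under the CTX-M-14 β-lactamase promoter. Grown at 37°C in LB, with kanamycin 50 µg/ml when needed. β-Lactam MICs determined by Etest per the manufacturer's instructions.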

Assay [18] has as its system Escherichia coli. Briefly: Antibacterial activity against Escherichia coli DH5alpha carrying ampC gene of Acinetobacter genomosp. 3 isolate 20 by Etest method. The procedure, abridged:
as §2

The subject of assay [19] is Escherichia coli. Nature of the assay: Antibacterial activity against Escherichia coli DH5alpha carrying ampC gene of Acinetobacter genomosp. 3 isolate 56 by Etest method. The procedure, abridged: as §2
Assay [20] relates to Escherichia coli. Briefly: Antibacterial activity against Escherichia coli DH5alpha carrying ampC gene of Acinetobacter genomosp. 3 isolate 65 by Etest method. The procedure, abridged:
as §2

Assay [21] relates to Escherichia coli. Briefly: Antibacterial activity against Escherichia coli DH5alpha carrying ampC gene of Acinetobacter genomosp. 3 isolate 69 by Etest method. The procedure, abridged:
as §2

In assay [22] the test system is Escherichia coli. Briefly: Antibacterial activity against Escherichia coli DH5alpha carrying ampC gene of Acinetobacter genomosp. 3 isolate 103 by Etest method. The procedure, abridged:
as §2

The test system of assay [23] is Escherichia coli. Nature of the assay: Antibacterial activity against Escherichia coli DH5alpha carrying ampC gene of Acinetobacter genomosp. 3 isolate 109 by Etest method. Put shortly:
as §2

In assay [24] the test system is Escherichia coli. Briefly: Antibacterial activity against Escherichia coli DH5alpha carrying ampC gene of Acinetobacter genomosp. 3 isolate 195 by Etest method. Put shortly:
as §2

Values after ≈ are worked out from the molar mass of the structure shown.

Take `Cc1onc(-c2ccccc2Cl)c1C(=O)N[C@@H]1C(=O)N2[C@@H]1SC(C)(C)[C@@H]2C(=O)O` [CLOXACILLIN]: the MIC (usually the least concentration at which growth counts as inhibited) with Acinetobacter pittii [1] came out at 2050 µg/mL; against Acinetobacter pittii [2], 1020 µg/mL; in the assay with Acinetobacter pittii [3] it was 512 µg/mL; in the assay on Acinetobacter pittii [4], 1020 µg/mL; with Acinetobacter pittii [5] it was 512 µg/mL; against Acinetobacter pittii [6] it was 1020 µg/mL. For the same molecule, the MIC in the assay on Acinetobacter pittii [7] is 1020 µg/mL; in the assay on Acinetobacter pittii [8], 1880 µg/mL; against Acinetobacter pittii [9], above 2050 µg/mL; in the assay on Acinetobacter pittii [10], 512 µg/mL; in the assay with Acinetobacter pittii [11] it was 1020 µg/mL; in the assay on Acinetobacter pittii [12], 2050 µg/mL. Further, the MIC amounted to 2050 µg/mL with Acinetobacter pittii [13], 1020 µg/mL against Acinetobacter pittii [14] and 2050 µg/mL against Acinetobacter pittii [15].
Turning to `N#CC(C#N)=NNc1cccc(Cl)c1` [CARBONYL CYANIDE M-CHLOROPHENYLHYDRAZONE], the minimum inhibitory concentration (MIC) is 400 µM in the assay on Acinetobacter pittii [1]; 400 µM with Acinetobacter pittii [2]; above 400 µM in the assay with Acinetobacter pittii [3]; above 400 µM with Acinetobacter pittii [4]; above 400 µM in the assay on Acinetobacter pittii [5]; above 400 µM against Acinetobacter pittii [6]. Besides, the MIC against Acinetobacter pittii [7], in the assay on Acinetobacter pittii [8], in the assay on Acinetobacter pittii [9], in the assay on Acinetobacter pittii [10], in the assay on Acinetobacter pittii [11] and against Acinetobacter pittii [12] was above 400 µM throughout. The MIC is above 400 µM in the assay on Acinetobacter pittii [13], above 400 µM in the assay with Acinetobacter pittii [14] and 400 µM in the assay on Acinetobacter pittii [15].
Regarding `CO[C@@]1(NC(=O)Cc2cccs2)C(=O)N2C(C(=O)O)=C(COC(N)=O)CS[C@@H]21` [CEFOXITIN], the minimum inhibitory concentration (MIC) was above 256 µg/mL in the assay with Acinetobacter pittii [1]; above 256 µg/mL against Acinetobacter pittii [2]; above 256 µg/mL with Acinetobacter pittii [3]; above 256 µg/mL with Acinetobacter pittii [4]; 64 µg/mL in the assay with Acinetobacter pittii [5]; above 256 µg/mL against Acinetobacter pittii [6]. Moreover, the MIC against Acinetobacter pittii [7] was 128 µg/mL; in the assay on Acinetobacter pittii [8], above 256 µg/mL; against Escherichia coli [16], 2 µg/mL (≈ 4.68 µM); with Acinetobacter pittii [9], above 256 µg/mL; in the assay with Acinetobacter pittii [10], 128 µg/mL; against Acinetobacter pittii [11] it was 192 µg/mL. The minimal inhibitory concentration (MIC) against Acinetobacter pittii [12] is above 256 µg/mL; in the assay on Acinetobacter pittii [13] it was 128 µg/mL; against Acinetobacter pittii [14], above 256 µg/mL; in the assay on Acinetobacter pittii [15] it was 48 µg/mL; in the assay with Escherichia coli [17] it was 32 µg/mL (≈ 74.9 µM); in the assay on Escherichia coli [18] it was 32 µg/mL (≈ 74.9 µM). The MIC was determined as 16 µg/mL (≈ 37.4 µM) in the assay with Escherichia coli [19]; 3 µg/mL (≈ 7.02 µM) in the assay with Escherichia coli [20]; 16 µg/mL (≈ 37.4 µM) against Escherichia coli [21]; 32 µg/mL (≈ 74.9 µM) with Escherichia coli [22]; 24 µg/mL (≈ 56.1 µM) in the assay on Escherichia coli [23]; 24 µg/mL (≈ 56.1 µM) in the assay with Escherichia coli [24].
On to `C[C@@H](O)[C@H]1C(=O)N2C(C(=O)O)=C(SCCNC=N)C[C@H]12` [IMIPENEM ANHYDROUS], for which the MIC with Acinetobacter pittii [1] came out at 0.25 µg/mL; in the assay with Acinetobacter pittii [2], 1 µg/mL; against Acinetobacter pittii [3], 0.38 µg/mL; with Acinetobacter pittii [4], 0.25 µg/mL; in the assay on Acinetobacter pittii [5], 0.19 µg/mL; with Acinetobacter pittii [6], 0.25 µg/mL. Also, the MIC against Acinetobacter pittii [7] worked out at 0.19 µg/mL; against Acinetobacter pittii [8], 0.19 µg/mL; in the assay with Escherichia coli [16], 0.125 µg/mL (≈ 0.418 µM); against Acinetobacter pittii [9] it was 0.25 µg/mL; against Acinetobacter pittii [10], 0.38 µg/mL; with Acinetobacter pittii [11] it was 0.75 µg/mL. For the same molecule, the minimum inhibitory concentration (MIC) with Acinetobacter pittii [12] worked out at 0.19 µg/mL; in the assay on Acinetobacter pittii [13] it was 0.12 µg/mL; in the assay with Acinetobacter pittii [14] it was 0.19 µg/mL; in the assay with Acinetobacter pittii [15], 0.19 µg/mL; with Escherichia coli [17], 0.125 µg/mL (≈ 0.418 µM); in the assay on Escherichia coli [18], 0.023 µg/mL (≈ 0.0768 µM). Moreover, the MIC against Escherichia coli [19] is 0.19 µg/mL (≈ 0.635 µM); in the assay with Escherichia coli [20], 0.19 µg/mL (≈ 0.635 µM); against Escherichia coli [21], 0.19 µg/mL (≈ 0.635 µM); in the assay on Escherichia coli [22] it was 0.125 µg/mL (≈ 0.418 µM); against Escherichia coli [23], 0.12 µg/mL (≈ 0.401 µM).
Consider `CO/N=C(\C(=O)N[C@@H]1C(=O)N2C(C(=O)O)=C(COC(N)=O)CS[C@H]12)c1ccco1` [CEFUROXIME], for which the MIC amounted to 32 µg/mL with Acinetobacter pittii [1]; 48 µg/mL in the assay with Acinetobacter pittii [2]; 48 µg/mL in the assay on Acinetobacter pittii [3]; 32 µg/mL against Acinetobacter pittii [4]; 16 µg/mL with Acinetobacter pittii [5]; 64 µg/mL against Acinetobacter pittii [6]. Also, the MIC with Acinetobacter pittii [7] came out at 24 µg/mL; against Acinetobacter pittii [8] it was 48 µg/mL; against Escherichia coli [16], 1.5 µg/mL (≈ 3.53 µM); against Acinetobacter pittii [9], 32 µg/mL; against Acinetobacter pittii [10], 16 µg/mL; in the assay with Acinetobacter pittii [11] it was 48 µg/mL. Besides, the MIC with Acinetobacter pittii [12] is 32 µg/mL; in the assay with Acinetobacter pittii [13] it was 32 µg/mL; in the assay on Acinetobacter pittii [14], 64 µg/mL; with Acinetobacter pittii [15], 32 µg/mL; with Escherichia coli [17] it was 64 µg/mL (≈ 151 µM); against Escherichia coli [18] it was 96 µg/mL (≈ 226 µM). The MIC in the assay with Escherichia coli [19] came to 48 µg/mL (≈ 113 µM); against Escherichia coli [20], 4 µg/mL (≈ 9.43 µM); in the assay on Escherichia coli [21], 32 µg/mL (≈ 75.4 µM); in the assay on Escherichia coli [22], 64 µg/mL (≈ 151 µM); against Escherichia coli [23], 32 µg/mL (≈ 75.4 µM); against Escherichia coli [24], 48 µg/mL (≈ 113 µM).
